SENP1 inh – SENP1 (human) catalytic domain inhibition; Q9P0U3; recombinant SENP1 catalytic domain, CyPet-SUMO1-YPet FRET cleavage; inhibition, % at 10 µM; hit rate 0.21% among 360,000;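 active = inhibition at least 30% at 10 µM, raw YFP signal under a set limit, fluorescence ratio 0.5 to 1.5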
Target sequence (Q9P0U3 419-644 limits assumed): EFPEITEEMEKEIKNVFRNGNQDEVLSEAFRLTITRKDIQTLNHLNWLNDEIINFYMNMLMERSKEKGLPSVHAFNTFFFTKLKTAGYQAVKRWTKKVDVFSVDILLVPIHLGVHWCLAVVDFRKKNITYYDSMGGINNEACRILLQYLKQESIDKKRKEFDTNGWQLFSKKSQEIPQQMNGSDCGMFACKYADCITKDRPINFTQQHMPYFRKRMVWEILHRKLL
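System: Recombinant human SENP1 catalytic domain, His6-tagged | Incubation: Enzyme reaction for 50 min at room temperature, dark | Medium: Tris pH 8 with BME, BSA, NP40 and catalase | Also added: 25 nM SUMO1 FRET substrate | Compound: 10 µM single point, 0.5% DMSO | Measured by: FRET fluorescence in CFP and YFP emission channels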
UBC9 SUMO inh – SUMOylation inhibition | P63279 | HTRF SUMOylation assay, SAE1/SAE2 + UBC9, in vitro | inhibition, % at 35 µM | hit rate 0.36% among 290,000 | AID 2006; in the data active = inhibition above about 50%, passing the limit was not always enough
Target sequence (P63279 whole entry, looked up): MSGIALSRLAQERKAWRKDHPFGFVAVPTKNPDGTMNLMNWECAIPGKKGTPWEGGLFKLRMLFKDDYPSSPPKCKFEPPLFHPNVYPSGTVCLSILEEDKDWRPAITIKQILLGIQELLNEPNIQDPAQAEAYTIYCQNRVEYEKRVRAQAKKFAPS
CSN inh – CSN deneddylation inhibition. Q92905. Purified CSN, SCF-Nedd8-OG deneddylation, fluorescence polarization. inhibition, % at 12.5 µM. hit rate 0.38% among 360,000. AID 651999;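 active = pattern-corrected inhibition above about 35%, with an unprinted fluorescence ratio check between 0.5 and 1.5, limit read from the data, passing the limit was not always enough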
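Detection – fluorescence polarization · System – HEK293T-derived human Csn5 enzyme · Controls – substrate-only high control, full reaction low control · Timing – 90 min, room temperature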
HNF4A DNA FP – change in binding of human HNF4 alpha to DNA; hit rate 0.3% among 360,000; HNF4a-FITC DNA binding, fluorescence polarization, 1 h; activity change, % at 10 µM; AID 1224865; in the data active = activity change above about 30%, passing the limit was not always enough
TPT1 inhibitor – C. albicans TPT1 enzyme inhibition | recombinant caTPT1, FP RNA substrate dephosphorylation | inhibition, % at 5 µM | hit rate 0.81% among 300,000 | AID 1962;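 active = inhibition above the mean of all tested compounds plus 3 SD, set per screening campaign, cut at about 24% in these data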
Rpn11 inh – blocks the human proteasome subunit Rpn11. O00487. human 26S proteasome, Ub4-pepOG fluorescence polarization; 20S core pre-blocked with epoxomicin. calls only at 20 µM. hit rate 0.59% among 360,000. AID 588493;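 active = inhibition at 20 µM, scaled to each plate's controls, above about 33%, limit read from the data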
caTPT1 confirm – TPT1 (C. albicans) inhibition, confirmation | shares compounds with TPT1 inhibitor | recombinant caTPT1, fluorescence polarization, RNase T1 coupled | inhibition, % at 5 µM | hit rate 74% among 2,400 | AID 2149;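 active = inhibition above the primary screen limit, the mean inhibition of all tested compounds plus 3 SD, cut at about 25% in these data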
RNase T1 inh – counter-screen for TPT1 inhibitors: inhibitors of Aspergillus oryzae RNase T1 | shares compounds with TPT1 inhibitor | RNase T1 cleavage, fluorescence polarization, 1536-well | inhibition, % at 5 µM | hit rate 83% among 2,400;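 active = inhibition above the solvent-only control well mean plus 3 SD, limit set per screening run, cut at about 23% in these data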;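 also: inhibitors block cleavage so intact labeled substrate keeps polarization high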
Target sequence (P00651 whole entry, looked up): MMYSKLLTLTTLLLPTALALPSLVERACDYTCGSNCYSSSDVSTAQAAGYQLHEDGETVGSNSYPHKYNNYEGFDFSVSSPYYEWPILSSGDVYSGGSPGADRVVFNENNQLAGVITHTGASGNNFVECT
Rpn11 inh conf – confirmation of human proteasome Rpn11 inhibitors; purified human 26S proteasome, Ub4-pepOG fluorescence polarization; proteasome pretreated with epoxomicin; shares compounds with Rpn11 inh; hit rate 29% among 1,900; inhibition, % at 20 µM
MMP-2 counter-1 – counter-screen for RPN11 inhibitors: inhibition of human MMP-2 | shares compounds with Rpn11 inh | inhibition, % at 20 µM | recombinant MMP-2, FRET peptide cleavage fluorescence | hit rate 4% among 1,900 | AID 602330;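 also: human MMP-2 activated beforehand with APMA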
Thrombin inh – thrombin (bovine) inhibition counter-screen; shares compounds with Rpn11 inh; bovine thrombin cleavage of Ub4-pepOG, fluorescence polarization; inhibition, % at 20 µM; hit rate 13% among 1,900; AID 602333;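 active = mean inhibition at least 40% at 20 µM, or signal 3 deviations below plate average, so some actives read negative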
CSN deneddyl val – validation of inhibitors of human CSN-mediated cullin deneddylation | shares compounds with CSN inh | hit rate 62% among 540 | inhibition, % at 16.6 µM | Csn5 deneddylation of SCF-Nedd8OG, fluorescence polarization, 90 min | AID 720654; in the data active = inhibition above about 50%
MMP-2 counter-2 – MMP-2 (human) inhibition, counter-screen for CSN hits; shares compounds with CSN inh; recombinant MMP-2, FRET substrate fluorescence, 60 min; inhibition, % at 16.6 µM; hit rate 33% among 540;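 active = corrected plate-normalized z-score of 5 or more, or -5 or less, or inhibition of 15% or more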
Thrombin cntr – counter-screen for CSN deneddylation inhibitors: bovine thrombin inhibition; shares compounds with CSN inh; bovine thrombin cleavage of Ub4-pepOG, fluorescence polarization; inhibition, % at 16.6 µM; hit rate 49% among 540;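 active = inhibition at or above a set limit, with a fluorescence interference ratio between 0.5 and a set maximum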
Of the large screens only hits and unclear results are named; the others gave an inactive call (follow-up assays come after a bar, where shown); ! = a repeat was not active. The list is not random: actives were taken first. Their share in the collection is about 1.8%. Rule as the data show it, unless noted: active = inhibition above about 40%; inactive = the rest.

O=C1NC(=O)C(=Cc2ccsc2)C(=O)N1	none
CCn1c(O)c(/C=N/NC(=O)c2ccccc2)c(=O)n(CC)c1=S	TPT1 inhibitor 93.6 | caTPT1 confirm 26.5 | RNase T1 inh 34.0
O=c1[nH]c(=O)n(CC2CCCO2)c(O)c1/C=C1\C=Nc2ccccc21 (stereo not given)	TPT1 inhibitor 36.6!, Rpn11 inh active! | caTPT1 confirm inactive | RNase T1 inh 23.5 | Rpn11 inh conf inactive | MMP-2 counter-1 inactive | Thrombin inh inactive
O=C1NC(=O)N(c2ccc(F)cc2)C(=O)/C1=C/c1ccsc1	none
O=C1NC(=O)N(c2ccc(Br)cc2)C(=O)/C1=C/c1ccsc1	TPT1 inhibitor 30.2 | caTPT1 confirm inactive | RNase T1 inh inactive
COc1ccc(CN2C(=O)NC(=O)/C(=C/c3ccoc3)C2=O)cc1	TPT1 inhibitor 174.5, Rpn11 inh active | caTPT1 confirm inactive | RNase T1 inh 32.1 | Rpn11 inh conf 96.4 | MMP-2 counter-1 43.9 | Thrombin inh inactive
CN(C(=O)CN1CC=C(c2ccccc2)CC1)c1c(N)n(Cc2ccccc2)c(=O)[nH]c1=O	none
O=c1[nH]c(=O)n(-c2cccc3ccccc23)c(O)c1/C=N/N1CCCCC1c1cccnc1 (stereo not given)	HNF4A DNA FP 33.4, TPT1 inhibitor 50.5, Rpn11 inh active | caTPT1 confirm 67.1 | RNase T1 inh 80.6 | Rpn11 inh conf 90.1 | MMP-2 counter-1 inactive | Thrombin inh 66.7
COc1ccc(-n2c(O)c(/C=C3\C=Nc4ccc(Br)cc43)c(=O)[nH]c2=O)cc1	TPT1 inhibitor 33.3, Rpn11 inh active | caTPT1 confirm 25.5 | RNase T1 inh 31.9 | Rpn11 inh conf inactive | MMP-2 counter-1 inactive | Thrombin inh inactive
COc1ccc(N=Cc2c(O)n(CC3CCCO3)c(=O)[nH]c2=O)cc1 (stereo not given)	none
CN1C(=O)/C(=C\c2ccc(Br)s2)C(=O)NC1=S	TPT1 inhibitor 24.9, Rpn11 inh active | caTPT1 confirm inactive | RNase T1 inh 26.6 | Rpn11 inh conf inactive | MMP-2 counter-1 inactive | Thrombin inh inactive
COc1ccc(-n2c(O)c(C=NCCCn3ccnc3)c(=O)[nH]c2=O)cc1	none
CCC(C)N1C(=O)/C(=C/c2ccc3c(c2)CCN3CCCCl)C(=O)NC1=S (stereo not given)	TPT1 inhibitor 40.6 (not shown: Rpn11 inh) | caTPT1 confirm 56.4 | RNase T1 inh 71.9
O=C1NC(=O)N(c2cccc(Br)c2)C(=O)/C1=C/c1ccsc1	TPT1 inhibitor 91.5 | caTPT1 confirm 69.5 | RNase T1 inh 71.6
Oc1cc2c(cc1CN1CCN(c3ccc(F)cc3)CC1)OCO2	none
COc1ccc(C)cc1NC1=NCCCS1	none
COc1ccccc1-n1c(/C=C/c2ccc(O)cc2)nc2ccccc2c1=O	none
CCc1ccccc1N1C(=O)NC(=O)/C(=C\c2cc(C)n(C)c2C)C1=O	none
COc1ccc(CN2C(=O)NC(=O)/C(=C/c3cc(OC)c(OC)c(OC)c3)C2=O)cc1	none
O=c1[nH]c(=S)[nH]c(O)c1N=Nc1ccc2c(c1)OCCO2	SENP1 inh 36.3, HNF4A DNA FP 48.2, TPT1 inhibitor 25.3, Rpn11 inh active | caTPT1 confirm 35.4 | RNase T1 inh 48.4 | Rpn11 inh conf inactive | MMP-2 counter-1 inactive | Thrombin inh 44.9
CC1=NCCc2c1[nH]c1ccccc21	TPT1 inhibitor 24.6, Rpn11 inh active | caTPT1 confirm inactive | RNase T1 inh 21.9 | Rpn11 inh conf inactive | MMP-2 counter-1 inactive | Thrombin inh inactive
CCc1ccccc1N1C(=O)/C(=C/c2ccc(N3CCN(C)CC3)o2)C(=O)NC1=S	SENP1 inh 42.6, CSN inh 128.4, HNF4A DNA FP 54.8, TPT1 inhibitor 106.2 (not shown: Rpn11 inh) | caTPT1 confirm 142.3 | RNase T1 inh 137.7 | CSN deneddyl val inactive | MMP-2 counter-2 inactive | Thrombin cntr 77.4
CN1C(=O)C(=CN2CCN(C(=O)c3ccco3)CC2)C(=O)N(C)C1=S	none
CCCCn1c(O)c(C(=O)/C=C/c2c[nH]c3ccccc23)c(=O)[nH]c1=O	TPT1 inhibitor 120.5 (not shown: Rpn11 inh) | caTPT1 confirm 177.9 | RNase T1 inh 161.1
O=c1[nH]c(CN2CC=C(c3ccccc3)CC2)nc2scc(-c3ccccc3)c12	TPT1 inhibitor 54.4, Rpn11 inh active | caTPT1 confirm 31.9 | RNase T1 inh 45.1 | Rpn11 inh conf 57.6 | MMP-2 counter-1 inactive | Thrombin inh inactive
CS(=O)(=O)N1CCCC(C(=O)N2CCC3(CC2)OCCO3)C1 (stereo not given)	none
COc1ccc2nc(/N=C/c3c(O)n(-c4cccc(Cl)c4)c(=O)[nH]c3=O)sc2c1	TPT1 inhibitor 54.9, Rpn11 inh active | caTPT1 confirm inactive | RNase T1 inh inactive | Rpn11 inh conf inactive | MMP-2 counter-1 inactive | Thrombin inh inactive
COc1cc(/C=C/c2nc3ccccc3c(=O)n2-c2cccc(O)c2)ccc1O	UBC9 SUMO inh 51.3, TPT1 inhibitor 33.8, Rpn11 inh active | caTPT1 confirm 50.3 | RNase T1 inh 53.8 | Rpn11 inh conf inactive | MMP-2 counter-1 inactive | Thrombin inh inactive
CN(C)C(=O)Oc1ccc2nnc3ccnn3c2c1	none
CC1CN=C(NCc2ccc(F)cc2)S1 (stereo not given)	none

From PubChem BioAssay
